# APJ agonist: APJ receptor agonism; CHO-K1 APJ PathHunter beta-arrestin, luminescence; 0% DMSO wells, 100% apelin; AID 2520; activation, % at 20 µM; 330,000 tested, 0.11% active;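 active = activation more than six SD over the plate average, tested at 20 µM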;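 note: 0% = DMSO alone and 100% = apelin-13 at 10 nM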
# Target sequence (P35414 whole entry, looked up): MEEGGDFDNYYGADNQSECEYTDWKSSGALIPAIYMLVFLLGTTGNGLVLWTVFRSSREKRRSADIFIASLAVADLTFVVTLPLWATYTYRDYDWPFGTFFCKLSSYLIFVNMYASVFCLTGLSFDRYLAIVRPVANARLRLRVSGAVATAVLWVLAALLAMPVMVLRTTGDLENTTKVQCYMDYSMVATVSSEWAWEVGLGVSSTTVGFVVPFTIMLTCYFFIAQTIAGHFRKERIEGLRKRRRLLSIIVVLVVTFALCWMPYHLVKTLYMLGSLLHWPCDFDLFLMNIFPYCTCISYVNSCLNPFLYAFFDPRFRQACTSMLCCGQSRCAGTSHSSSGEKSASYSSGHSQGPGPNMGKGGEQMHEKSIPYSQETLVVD
#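 Test system: CHO-K1 APJ beta-arrestin complementation cell line | Compound: Single test compound dose, 20 µM final, 1% DMSO | Incubation: Compound 90 min 25 °C, reagent 1 h | Measured by: beta-gal luminescence | Read-out basis: APJ–arrestin association signal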
# EBI2 block: blocks human EBI2 receptor beta-arrestin signaling | EBI2 beta-arrestin recruitment, luminescence, 7a,25-OHC stimulated | AID 651636 | P32249 | 360,000 tested, 0.81% active | inhibition, % at 5 µM; in the data active = inhibition above about 38%;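 note: enzyme fragment complementation signal reports receptor beta-arrestin coupling in cells; 0% = agonist plus DMSO wells and 100% = wells without agonist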
# CXCR6 inh: blocks human CXCR6 beta-arrestin recruitment. CHO-K1 PathHunter CXCR6 beta-arrestin, luminescence. O00574. 360,000 tested, 0.36% active. inhibition, % at 20 µM; in the data active = inhibition above about 34%, passing the limit was not always enough;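 note: antagonist mode with CXCL16 agonist at 10 nM final; 0% = 10 nM CXCL16 with DMSO and 100% = unstimulated wells without agonist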
# APJ antag: blocks the human apelin receptor APJ | CHO-K1 APJ beta-arrestin complementation, luminescence | inhibition, % at 20 µM | 330,000 tested, 0.32% active;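 active = inhibition above about 40% at 20 µM, limit read from the data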;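 note: cells challenged with 10 nM apelin-13 agonist together with compound; plate controls were apelin-13 plus DMSO wells for no effect and DMSO wells lacking apelin-13 for full effect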
# CCR6 antag: antagonists of human CCR6 receptor; CHO-K1 CCR6 PathHunter beta-arrestin, luminescence, CCL20-stimulated; P51684; AID 493098; 340,000 tested, 0.49% active; inhibition, % at 20 µM;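 active = compounds whose inhibition of the agonist-driven luminescence signal at 20 µM reaches about 50%, limit read from the data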;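 note: cells stimulated with CCL20 at 14 nM final; plate controls were DMSO with CCL20 for no effect and DMSO without agonist for full effect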
# EBI2 conf: confirmation of human EBI2 receptor antagonists. inhibition, % at 5 µM. EBI2 beta-arrestin luminescence, 7a,25-OHC antagonism. AID 651997. shares compounds with EBI2 block. 2,400 tested, 29% active;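 active = inhibition of at least 50%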
# EBI2 agonist: EBI2 agonism counter-screen. shares compounds with EBI2 block. EBI2-expressing cells, agonist mode, luminescence, 60 min; 0% vehicle, 100% 7α,25-dihydroxycholesterol control. activation, % at 5 µM. 2,400 tested, under 10 active. AID 652000;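 active = activation of at least 50%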
# bGal counter: beta-galactosidase inhibition counter-screen; inhibition, % at 5 µM; 2,400 tested, 1% active; shares compounds with EBI2 block; purified beta-galactosidase, luminescent Galacton Star, 15 min;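 active = replicate-average signal at least 3 plate SD below neutral wells, shown as high inhibition, flagging enzyme-inhibiting false positives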;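 note: 0% = DMSO wells with enzyme and 100% = wells lacking enzyme; higher means stronger loss of beta-gal luminescence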
# * marks the source's active call; other numbers are inactive results; x = no result given. Hits are enriched below; roughly 1.5% of the tested compounds scored in any of these assays.
SMILES,APJ agonist,EBI2 block,CXCR6 inh,APJ antag,CCR6 antag,EBI2 conf,EBI2 agonist,bGal counter
Nc1[nH]c(C(=O)c2ccccc2)c(-c2ccccc2C(F)(F)F)c1C(=O)c1cccs1,x,45*,7,x,x,20,-1,-7
O=C(c1ccc2ncsc2c1)N1CCN(c2cccc(C(F)(F)F)c2)CC1,8,54*,-1,14,-2,13,0,-10
CCOC1(OCC)OC(c2ccccc2)=C(C#N)C(C=Cc2ccccc2)C1(OCC)OCC (configuration not stated),x,22,10,x,x,x,x,x
Cc1ccc(/C=C2\SC(N3CCCC3)=NC2=O)cc1,-1,x,x,4,x,x,x,x
CC(=O)c1ccc(N2CCN(C(=O)c3cc4c(C)nc5ccccc5c4o3)CC2)cc1,4,-2,-19,-13,-2,x,x,x
Cc1ccc(C)c(S(=O)(=O)N2CCN(C(=O)c3ccc4ccccc4n3)CC2)c1,-4,50*,2,-9,11,41,1,4
COc1ccc(C(O)c2nc(-c3cccc(CO)c3)cs2)cc1 (configuration not stated),x,6,-18,x,x,x,x,x
CCOC(=O)C(Oc1ccc2c(-c3ccc(OC)cc3)cc(=O)oc2c1C)c1ccccc1 (configuration not stated),-2,36*,14,14,25,32,-1,-20
COc1ccccc1C1=CC(=O)C[C@H](c2ccc(Cl)cc2)C1,-5,22,12,1,29,x,x,x
COc1ccc(OCCCC(=O)N2CCN(S(=O)(=O)c3cccc(F)c3)CC2)cc1,-3,58*,-9,11,10,29,0,3
O=C(NC(c1ccc(F)cc1)c1ccc2ccccc2n1)C1CCN(CCOc2ccc(Cl)cc2)CC1 (configuration not stated),x,73*,8,x,x,51*,1,4
CN1CCN(C(=O)c2cc3sc4ccccc4c3s2)CC1,-4,95*,2,-12,13,70*,-1,-12
CC(C)C[C@H]1CN(CCCC[C@H]2CNC(=O)C(=O)N2CCC2CCCCC2)C(=O)C(=O)N1CC1CCCCC1,x,-4,1,x,x,x,x,x
CSc1ccccc1NC(=O)c1cc(-c2cccnc2)nc2ccc(Br)cc12,2,41*,8,5,4,16,-1,-7
O=C1N=C(N2CCCCC2)S/C1=C\c1ccc(Br)cc1,-1,87*,4,2,-2,58*,0,-15
c1csc(-c2ccc3nncn3c2)c1,x,5,-2,x,x,x,x,x
O=C(c1ccc(-c2ccccc2)cc1)N1CCN(c2ccccc2)CC1,-4,18,0,10,14,x,x,x
CCOC(=O)C1CCN(C(=O)/C=C/c2ccccc2OC)CC1,-2,22,-4,2,7,x,x,x
O=C(/C=C/c1ccc([N+](=O)[O-])cc1)N1CCN(Cc2ccccc2)CC1,5,90*,-10,-17,-24,64*,1,-10
O=C(Nc1ccc2ccccc2n1)c1ccccc1Cl,-2,2,-11,-1,2,x,x,x
CCCOc1ccc(C(=O)N2CCN(c3ccc(NC(=O)CC)cc3Cl)CC2)cc1,1,70*,-6,0,-2,59*,0,3
Cc1ccc(S(=O)(=O)N2CCN(C(=O)COC(=O)COc3ccc(Br)cc3)CC2)c(C)c1,x,-10,5,x,-10,x,x,x
O=C(c1ccccc1)N1CCN(CC(O)COc2ccc(Br)cc2)CC1 (configuration not stated),1,71*,-8,-16,-1,44,-1,-12
CCCN(CCC)C(=O)C1CCN(c2ccc(S(=O)(=O)N3CCOCC3)cc2[N+](=O)[O-])CC1,2,62*,8,1,3,25,1,1
CCOc1ccccc1N1CCN(C(=O)c2cc3cc(OC)ccc3[nH]2)CC1,2,52*,-2,-5,3,30,-1,-14
SMILES,APJ agonist,EBI2 block,CXCR6 inh,APJ antag,CCR6 antag,EBI2 conf,EBI2 agonist,bGal counter
CC(C)(C)OC(=O)N(CCc1ccccc1)Cc1ccc(OCc2cccc(NC(=O)/C=C/c3ccccc3)c2)cc1,x,59*,5,x,2,15,1,5
Cc1cccnc1C(NC(=O)C1CCN(Cc2ccc(Oc3ccccc3)cc2)CC1)c1ccc(F)cc1 (configuration not stated),x,22,37,x,x,x,x,x
COc1ccc(-c2c(C)nn3c(N4CCN(Cc5ccccc5)CC4)cc(C)nc23)cc1OC,-1,-7,-1,10,-7,x,x,x
COc1ccc(/C=C/C(=O)N2CCN(S(=O)(=O)/C=C/c3ccccc3)CC2)cc1OC,-2,89*,-14,-6,3,73*,0,-20
CCC(C)CN1C(=O)CSCC1(C)C(=O)Nc1ccc2c(c1)OCCO2 (configuration not stated),x,1,x,x,x,x,x,x
O=C(Nc1ccc(Cl)cc1)N1CCN(c2ccc3nnc(-c4ccc(F)cc4)n3n2)CC1,-3,48*,5,9,2,49,-2,-8
COc1ccc(OCC(=O)N2CCN(S(=O)(=O)c3ccc(Cl)cc3)CC2)cc1,-7,71*,1,9,14,58*,0,5
Cc1cc(C(=O)c2ccccc2)cc(C)c1O,x,0,10,x,9,x,x,x
C(=C\c1ccccc1)/CN1CCN(C(c2cc3ccccc3o2)c2nnnn2-c2ccc3c(c2)OCCO3)CC1 (configuration not stated),x,38,11,x,x,x,x,x
O=C(/C=C/c1ccccc1Cl)N1CCN(c2ncccn2)CC1,1,60*,1,-5,15,39,-1,-20
Cc1ccc(OCC(=O)N2CCN(c3nnc(-c4ccccc4)c4ccccc34)CC2)cc1,-5,90*,11,3,27,86*,0,9
Cc1ccc(N(CC(=O)N2CCn3c2nc2ccccc23)S(=O)(=O)c2c(C)n[nH]c2C)cc1,1,3,-5,-11,4,x,x,x
Cc1nc2ccccc2c2oc(C(=O)N3CCN(C4CCCCC4)CC3)cc12,0,87*,-8,-48,7,77*,1,3
CN(C)c1ccc(-c2noc(C3CCN(C(=O)Nc4ccc(Cl)cc4)CC3)n2)cc1,-4,82*,9,-5,0,57*,0,4

# Assay outcomes from PubChem BioAssay.
